Like-named read-outs stand apart in the source and are kept apart here.
How the values were obtained:
HIV-1NL4.3 = assay: HIV replication assay in PBMCs; type: cell-based
OM-10.1 cells = assay: TNFα-induced provirus expression; type: cell-based; settings: for EC50: 24 h, read-out: TNFα EC50, inhibition of provirus expression
Outline: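 OM-10.1 cells seeded at 200,000 cells/well and co-treated with 1 ng/mL TNFα plus test compound or 0.1% DMSO for 24 h. Cells were fixed, permeabilized, stained for intracellular p24Gag (KC57-RD1) and scored on live-gated cells by flow cytometry. EC50s were derived after normalizing to TNFα-only controls.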

class I and II HDAC = assay: Cellular HDAC activity assay; type: cell-based; settings: for IC50: read-out: HDAC Inhibition IC50, Jurkat cells, 90 min, HDAC-Glo I/II
[1] = Viability of uninfected PBMCs; type: cell-based, human; settings: human, CC50, uninfected PBMCs, Viacount dye
[2] = test system: Tat-dependent transactivation; assay: Tat-transactivated mCherry expression in JurTat cells; type: cell-based
Outline: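 JurTat cells (Tat-Dendra plus HIV LTR-mCherry) were induced with 500 ng/mL doxycycline and seeded at 200,000 cells/well with test compound or 0.1% DMSO. After 24 h, Tat-Dendra and mCherry were measured by flow cytometry. Values are percent positive cells and mCherry:Dendra fluorescence ratio, expressed relative to 0.1% DMSO-treated cells.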

CDK9/cyclin T1 = CDK9/cyclin T1 (Homo sapiens, UniProt P50750); assay: CDK9 kinase activity assay; type: biochemical
Sequence of CDK9/cyclin T1 (P50750 whole entry): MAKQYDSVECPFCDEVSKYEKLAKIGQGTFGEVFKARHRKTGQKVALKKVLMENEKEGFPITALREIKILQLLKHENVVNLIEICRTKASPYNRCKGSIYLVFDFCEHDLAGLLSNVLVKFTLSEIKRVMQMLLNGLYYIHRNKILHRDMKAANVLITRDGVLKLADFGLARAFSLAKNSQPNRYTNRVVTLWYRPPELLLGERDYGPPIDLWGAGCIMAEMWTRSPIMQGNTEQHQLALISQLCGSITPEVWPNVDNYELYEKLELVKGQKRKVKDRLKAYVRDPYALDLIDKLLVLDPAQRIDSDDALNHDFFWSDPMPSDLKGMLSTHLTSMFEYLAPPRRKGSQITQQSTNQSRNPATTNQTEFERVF
Sequence of CDK9/cyclin T1 (O60563 whole entry partner): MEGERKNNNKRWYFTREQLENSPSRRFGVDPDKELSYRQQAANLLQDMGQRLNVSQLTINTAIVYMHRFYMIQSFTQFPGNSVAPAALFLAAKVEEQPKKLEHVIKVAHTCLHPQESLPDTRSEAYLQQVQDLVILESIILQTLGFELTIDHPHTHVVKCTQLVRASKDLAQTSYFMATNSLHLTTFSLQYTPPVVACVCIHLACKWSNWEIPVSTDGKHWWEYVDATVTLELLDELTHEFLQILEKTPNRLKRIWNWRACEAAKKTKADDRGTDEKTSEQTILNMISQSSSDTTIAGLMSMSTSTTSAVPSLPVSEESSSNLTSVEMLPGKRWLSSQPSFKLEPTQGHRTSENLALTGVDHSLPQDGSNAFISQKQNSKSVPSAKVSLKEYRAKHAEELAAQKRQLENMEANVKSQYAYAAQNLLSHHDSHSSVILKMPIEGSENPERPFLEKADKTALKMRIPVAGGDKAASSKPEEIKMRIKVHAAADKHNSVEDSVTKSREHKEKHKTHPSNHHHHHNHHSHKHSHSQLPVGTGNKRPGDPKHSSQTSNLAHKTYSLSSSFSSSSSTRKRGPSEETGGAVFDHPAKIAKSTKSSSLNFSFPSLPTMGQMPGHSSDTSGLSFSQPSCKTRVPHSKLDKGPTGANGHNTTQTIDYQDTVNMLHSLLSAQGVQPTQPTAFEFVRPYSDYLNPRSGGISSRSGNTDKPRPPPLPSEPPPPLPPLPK

J-Lat 9.2 cells = assay: LRA-induced provirus expression; type: cell-based; settings: for EC50: J-Lat 9.2, 24 h; for GFP expression induced, % of cells: 24 h, LRA only; for provirus expression inhibited: J-Lat 9.2, 10 ng/mL TNFα; for stimulation of GFP expression: J-Lat 9.2, data not shown
J-Lat 10.6 cells [3] = assay: LRA-induced provirus expression; type: cell-based; settings: for EC50: J-Lat 10.6, 24 h
J-Lat 10.6 cells [4] = type: cell-based; settings: 10 μM for 21 days, washed, 24 h drug-free, J-Lat 10.6
PBMCs = assay: Viability of uninfected PBMCs; type: cell-based, human; settings: up to 30 μM, 6 days
[5] = read-out: Panobinostat EC50, inhibition of provirus expression
[6] = read-out: Prostratin EC50, inhibition of provirus expression
[7] = read-out: TNFα EC50, inhibition of provirus expression
[8] = read-out: HMBA EC50, inhibition of provirus expression
[9] = read-out: JQ1 EC50, inhibition of provirus expression
[10] = 15 μM, JurTat + 500 ng/mL Dox, 24 h

Molecule | Selectivity Index (CC50/EC50) (HIV-1NL4.3) | EC50 (OM-10.1 cells) | HDAC activity inhibited (class I and II HDAC; 10 μM, Jurkat) | IC50 (class I and II HDAC) | CC50 at 6 days [1] | IC50 (CDK9/cyclin T1) | EC50 (J-Lat 9.2 cells; [5]) | EC50 (J-Lat 9.2 cells; [6]) | EC50 (J-Lat 9.2 cells; [7]) | EC50 (J-Lat 10.6 cells [3]; [8]) | EC50 (J-Lat 10.6 cells [3]; [9]) | EC50 (J-Lat 10.6 cells [3]; [7]) | GFP expression 24 hours after washing, % of vehicle-treated control cells (J-Lat 10.6 cells [4]) | other results
O=c1cc(-c2ccc(O)c(O)c2)oc2cc(O)cc(O)c12 [Luteolin, luteolin] | 1.1 | 10.3 ± 0.6 µM | 10.1 ± 1.6% | > 90 µM | 13.9 ± 5.9 µM | 0.072 ± 0.03 µM | 6.8 ± 0.8 µM | 20.6 ± 2.6 µM | 7.6 ± 0.6 µM | 26.5 ± 5.8 µM | 15.4 ± 1.5 µM | 13.6 ± 0.8 µM | 79.9 ± 26.6% | HDAC activity inhibited (class I and II HDAC; 100 μM, Jurkat): 42.6 ± 9.5%; EC50, mCherry:Dendra fluorescence ratio ([2]; JurTat + 500 ng/mL Dox, 24 h): 9.5 ± 1.5 µM
O=c1cc(-c2ccc(O)cc2)oc2cc(O)cc(O)c12 [Apigenin, apigenin] | 4.0 | 4.1 ± 0.8 µM | 19.4 ± 5.4% | 47.2 ± 6.7 µM | 19.8 ± 6.5 µM | 0.21 ± 0.1 µM | 4.1 ± 0.4 µM | 7.3 ± 1.1 µM | 5.6 ± 0.6 µM | 5.2 ± 0.8 µM | 7.2 ± 1.1 µM | 6.2 ± 0.3 µM | 80.6 ± 80.5% | Dendra, % of fluorescence in cells treated with only Dox ([2]; 15 μM, JurTat): 39.9%; mCherry, % of fluorescence in cells treated with only Dox ([2]; 15 μM, JurTat): 13.7%; residual mCherry fluorescence as % of residual Dendra fluorescence ([2]; 15 μM, JurTat): 34.3%; Dendra expression, % of cells [2, 10]: 17.4 ± 6.5%; mCherry expression, % of cells [2, 10]: 1.8 ± 0.7%; EC50, mCherry:Dendra fluorescence ratio ([2]; JurTat + 500 ng/mL Dox, 24 h): 14.5 ± 1.5 µM
O=C1C[C@@H](c2ccc(O)cc2)Oc2cc(O)cc(O)c21 [Naringenin, naringenin, reference compound] | – | > 30 µM | – | 88.7 ± 32.1 µM | > 30 µM | > 30 µM | > 30 µM | > 30 µM | > 30 µM | > 30 µM | > 30 µM | > 30 µM | – | antiviral activity (HIV-1NL4.3; up to 30 μM): no antiviral activity was observed; inhibition of TNFα-induced provirus expression (OM-10.1 cells; OM-10.1, 1 ng/mL TNFα): no inhibition was observed; toxicity (PBMCs): No toxicity was observed; effect on ratio of mCherry:Dendra fluorescence ([2]; up to 30 μM, JurTat): neither naringenin nor L7G substantially affected the ratio; inhibition of LRA-induced provirus expression (J-Lat 10.6 cells [3]; J-Lat 10.6, TNFα, JQ1, HMBA): did not inhibit any LRA-induced provirus expression
CC(=O)O[C@@]12C[C@@H](C)[C@@]3(O)[C@@H](C=C(CO)C[C@]4(O)C(=O)C(C)=C[C@@H]34)[C@@H]1C2(C)C [prostratin, reference compound] | – | – | – | – | – | – | – | – | – | – | – | – | – | GFP expression induced, % of cells (J-Lat 9.2 cells; J-Lat 9.2, 10 μM): 10.7 ± 2.7%
O=c1cc(-c2ccccc2)oc2cc(O)cc(O)c12 [Chrysin, chrysin] | > 3.3 | 4.7 ± 0.3 µM | 37.9 ± 7.7% | 24 ± 4.8 µM | > 30 µM | 0.021 ± 0.01 µM | 2.8 ± 0.4 µM | 4.3 ± 1.2 µM | 4 ± 0.4 µM | 6.7 ± 1.4 µM | 7.7 ± 1.5 µM | 6.3 ± 0.7 µM | 70.9 ± 65.6% | toxicity (PBMCs): no toxicity was observed; provirus expression inhibited (J-Lat 9.2 cells; 3 μM): 22.5 ± 24.9%; provirus expression inhibited (J-Lat 9.2 cells; 10 μM): 88.3 ± 8.8%
TNFα | – | – | – | – | – | – | – | – | – | – | – | – | – | p24Gag production induced, % of live-gated cells (OM-10.1 cells; OM-10.1, 1 ng/mL): 90.6 ± 4.0%; GFP expression induced, % of cells (J-Lat 9.2 cells; J-Lat 9.2, 10 ng/mL): 10.4 ± 1.7%; GFP-positive cells induced (J-Lat 10.6 cells [3]; J-Lat 10.6, 10 ng/mL, 24 h, LRA only): 80.3 ± 2.6%
Cc1[nH]c2ccccc2c1CCNCc1ccc(/C=C/C(=O)NO)cc1 [panobinostat, reference compound] | – | – | – | – | – | – | – | – | – | – | – | – | – | cellular HDAC activity reduced (class I and II HDAC; 0.1 μM, Jurkat): 88.0 ± 10.9%; GFP expression induced, % of cells (J-Lat 9.2 cells; J-Lat 9.2, 0.1 μM): 10.8 ± 1.4%
CC(=O)NCCCCCCNC(C)=O [HMBA, reference compound] | – | – | – | – | – | – | – | – | – | – | – | – | – | stimulation of GFP expression (J-Lat 9.2 cells): did not stimulate GFP expression; GFP production, % of cells (J-Lat 10.6 cells [3]; J-Lat 10.6, 10 mM, LRA only): 34.6 ± 1.4%
Cc1sc2c(c1C)C(c1ccc(Cl)cc1)=N[C@@H](CC(=O)OC(C)(C)C)c1nnc(C)n1-2 [JQ1, reference compound] | – | – | – | – | – | – | – | – | – | – | – | – | – | stimulation of GFP expression (J-Lat 9.2 cells): did not stimulate GFP expression; GFP production, % of cells (J-Lat 10.6 cells [3]; J-Lat 10.6, 10 μM, LRA only): 35.9 ± 2.0%

— PMC8052299 (Biochemical pharmacology, 2021)
